Measured values reported in BindingDB's records for doi:10.1021/jm0101702 (Abbott Laboratories, 2001).

Experiments:
[1] = target: T1, Vascular cell adhesion protein 1 (Homo sapiens, UniProt P19320); assay: In vitro inhibitory potency compared to TNF-alpha induced VCAM-1 in human endothelial cells (ELISA assay)
T1 sequence (P19320 whole entry): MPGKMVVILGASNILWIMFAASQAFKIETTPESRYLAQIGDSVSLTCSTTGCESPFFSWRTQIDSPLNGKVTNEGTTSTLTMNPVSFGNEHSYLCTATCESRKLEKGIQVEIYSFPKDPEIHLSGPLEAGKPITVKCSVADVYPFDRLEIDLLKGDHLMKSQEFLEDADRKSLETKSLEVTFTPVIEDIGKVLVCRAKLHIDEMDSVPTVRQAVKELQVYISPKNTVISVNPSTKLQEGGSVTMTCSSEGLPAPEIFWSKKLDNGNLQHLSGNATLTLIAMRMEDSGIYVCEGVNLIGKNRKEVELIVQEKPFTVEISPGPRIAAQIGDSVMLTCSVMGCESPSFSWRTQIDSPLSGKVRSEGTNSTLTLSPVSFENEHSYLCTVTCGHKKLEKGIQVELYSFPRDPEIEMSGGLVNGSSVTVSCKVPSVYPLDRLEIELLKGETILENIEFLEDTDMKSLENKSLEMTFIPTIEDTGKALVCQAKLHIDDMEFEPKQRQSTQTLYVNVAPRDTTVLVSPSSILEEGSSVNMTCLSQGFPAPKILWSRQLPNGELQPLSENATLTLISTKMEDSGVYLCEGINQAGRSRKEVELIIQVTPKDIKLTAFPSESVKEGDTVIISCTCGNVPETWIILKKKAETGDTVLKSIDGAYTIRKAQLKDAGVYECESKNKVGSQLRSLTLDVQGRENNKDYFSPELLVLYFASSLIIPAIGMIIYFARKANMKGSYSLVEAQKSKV
How it was run: (§1)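 Whole-cell ELISA on primary HUVECs plated at 5 × 10^4 cells/mL in EBM/2% FBS with growth supplements. Compound preincubated 24 h at 37 °C, then inducer added (TNFα at 5 ng/mL final, or IL-1β or PMA in its place) for 6 h at 37 °C. Mouse monoclonal anti-E-selectin, anti-ICAM-1 or anti-VCAM-1 was applied overnight at 4 °C, then HRP anti-mouse IgG. Detection with OPD, A490. Triplicate assays.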

[2] = target: T1, Vascular cell adhesion protein 1; assay: In vitro inhibitory potency compared to IL1-beta induced VCAM-1 in human endothelial cells (ELISA assay); how it was run: as §1
[3] = target: T1, Vascular cell adhesion protein 1; assay: In vitro inhibitory potency compared to PMA induced VCAM-1 in human endothelial cells (ELISA assay); how it was run: as §1
[4] = Inhibition of VCAM-1 in human endothelial cells
[5] = target: T1, Vascular cell adhesion protein 1; assay: Inhibition of VCAM-1 in human endothelial cells; how it was run: as §1
[6] = target: T1, Vascular cell adhesion protein 1; assay: In vitro inhibitory potency compared to IL1-beta induced VCAM-1 expression in human endothelial cells (ELISA assay)
How it was run: (§2)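 Primary HUVECs seeded at 5 × 10^4 cells/mL in EBM/2% FBS with EGF, bovine brain extract and gentamicin. Compound added next day for 24 h at 37 °C, then inducer (IL-1β or PMA, level not stated) for 6 h at 37 °C. Whole-cell ELISA used mouse monoclonal anti-ICAM-1 or anti-VCAM-1, HRP donkey anti-mouse IgG and OPD, read at 490 nm. Run in triplicate.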

[7] = target: T1, Vascular cell adhesion protein 1; assay: In vitro inhibitory potency compared to PMA induced VCAM-1 expression in human endothelial cells (ELISA assay); how it was run: as §2

IC50 [1] [nM]	IC50 [2] [nM]	IC50 [3] [nM]	IC50 [5] [nM]	SMILES	IC50 [4] [nM]	IC50 [6] [nM]	IC50 [7] [nM]
8	7	20	–	NC(=O)c1cc2c(Oc3ccc(Br)cc3)cncc2s1 [4-(4-Bromo-phenoxy)-thieno[2,3-c]pyridine-2-carboxylic acid amide]	48	–	–
–	–	–	> 1000	Cc1ccc(Sc2cncc3sc(C(N)=O)cc23)cc1 [4-p-Tolylsulfanyl-thieno[2,3-c]pyridine-2-carboxylic acid amide]	–	–	–
–	–	–	–	CNC(=O)c1cc2c(Oc3ccc(Cl)cc3)cncc2s1 [4-(4-Chloro-phenoxy)-thieno[2,3-c]pyridine-2-carboxylic acid methylamide]	> 1000	70	200
